# Measured values: ChEMBL document CHEMBL5512642, “Novel triterpenoid pyrones, phthalimides and phthalates are selectively cytotoxic in CCRF-CEM cancer cells - Synthesis, potency, and mitochondrial mechanism of action” (Eur J Med Chem, 2024)
# Calls of active or inactive are those of the source. The calls are words filed in the database; no cut-off is given here.
# Key:
# [1] = Efflux ratio of apparent permeability across basolateral to apical side over apical to basolateral side in MDCK-MDR1 cells; type: ADME, cell-based, Canis lupus familiaris; settings: dog
# Outline: (§1)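 Caco-2 and MDCK-MDR1 monolayers; transport measured in both directions, apical→basolateral and basolateral→apical. Efflux ratio taken from the two directions; ER > 2 counted as active efflux. Compound recovery reported. Cell-based permeability runs done in duplicate.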
# [2] = Metabolic stability in human liver microsomes assessed as compound remaining at measured at 60 mins in presence of NADPH by RF-MS analysis; type: ADME, Microsome; settings: read-out: Stability
# Outline: (§2)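 Human liver microsomes with NADPH cofactor to assess phase I oxidation. Compound remaining sampled at 15, 30 and 60 min; intrinsic clearance derived and categorized. Run in triplicate.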
# CCRF-CEM [3] = experiment: Induction of mitochondrial membrane potential loss in human CCRF-CEM cells assessed as cells with depolarized mitochondria (P2 gate) by measuring green fluorescence intensity at 5 time IC50 incubated for 24 hrs by JC-1 staining based flow cytometry (reference value: 2.1%)
# CCRF-CEM [4] = experiment: Induction of apoptosis in human CCRF-CEM cells assessed as necrotic cells at 5 time IC50 incubated for 24 hrs by Annexin V and propidium iodide staining based flow cytometry analysis (reference value: 0.; type: functional
# [5] = Apparent permeability of the compound in human Caco-2 cells; type: ADME, cell-based; outline: as §1
# CCRF-CEM [6] = experiment: Induction of apoptosis in human CCRF-CEM cells assessed as early apoptotic cells at 1 time IC50 incubated for 24 hrs by Annexin V and propidium iodide staining based flow cytometry analysis (reference value: 1.4%); type: functional
# CCRF-CEM [7] = experiment: Induction of apoptosis in human CCRF-CEM cells assessed as early apoptotic cells at 5 time IC50 incubated for 24 hrs by Annexin V and propidium iodide staining based flow cytometry analysis (reference value: 1.4%); type: functional
# CCRF-CEM [8] = experiment: Induction of apoptosis in human CCRF-CEM cells assessed as necrotic cells at 1 time IC50 incubated for 24 hrs by Annexin V and propidium iodide staining based flow cytometry analysis (reference value: 0.1%); type: functional
# [9] = Cytotoxicity against human K562-Tax cells assessed as reduction in cell viability incubated for 72 hrs by MTS assay; type: functional, cell-based
# CCRF-CEM [10] = experiment: Induction of apoptosis in human CCRF-CEM cells assessed as viable cells at 5 time IC50 incubated for 24 hrs by Annexin V and propidium iodide staining based flow cytometry analysis (reference value: 98%); type: functional
# [11] = Plasma protein binding in human assessed as fraction bound at 10 uM by rapid equilibrium dialysis based RF-MS analysis; type: ADME, cell-free; settings: read-out: PPB (converted)
# Outline: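 Human plasma protein binding measured by equilibrium dialysis and reported as percent fraction bound. Run in triplicate.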
# HCT-116 = experiment: Cytotoxicity against human HCT-116 cells assessed as reduction in cell viability incubated for 72 hrs by MTS assay; type: functional, cell-based; settings: HCT-116, 72 h
# HCT 116 TP53(-/-) = experiment: Cytotoxicity against human HCT116-p53-null cells assessed as reduction in cell viability incubated for 72 hrs by MTS assay; type: functional, cell-based
# U2OS = experiment: Cytotoxicity against human U2OS cells assessed as reduction in cell viability incubated for 72 hrs by MTS assay; type: functional, cell-based
# CCRF-CEM [12] = experiment: Induction of mitochondrial membrane potential loss in human CCRF-CEM cells assessed as cells with depolarized mitochondria (P2 gate) by measuring green fluorescence intensity at 1 time IC50 incubated for 24 hrs by JC-1 staining based flow cytometry (reference value: 2.1%)
# CCRF-CEM [13] = experiment: Induction of apoptosis in human CCRF-CEM cells assessed as viable cells at 1 time IC50 incubated for 24 hrs by Annexin V and propidium iodide staining based flow cytometry analysis (reference value: 98%); type: functional
# CCRF-CEM [14] = experiment: Induction of apoptosis in human CCRF-CEM cells assessed as late apoptotic cells at 5 time IC50 incubated for 24 hrs by Annexin V and propidium iodide staining based flow cytometry analysis (reference value: 0.5%); type: functional
# [15] = Metabolic stability in human liver microsomes assessed as compound remaining at measured at 15 mins in presence of NADPH by RF-MS analysis; type: ADME, Microsome; settings: read-out: Stability; outline: as §2
# CCRF-CEM [16] = experiment: Induction of apoptosis in human CCRF-CEM cells assessed as reduction in Bcl-XL expression at 5 time of IC50 incubated for 24 hrs by Western blot analysis; type: functional, cell-based
# Outline: (§3)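 Lysate 20 µg protein per lane on SDS-PAGE, transferred to nitrocellulose, blocked in 5% BSA/TBS-Tween. Probed overnight at 4 °C with anti-caspase-3, Bcl-2, Bcl-XL, β-actin, then HRP secondary 1 h. ECL chemiluminescence detection.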
# [17] = Stability in human plasma assessed as compound remaining measured 120 mins by RF-MS analysis; type: ADME, cell-free; settings: read-out: Stability
# Outline: (§4)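 Compounds incubated in human plasma in vitro for up to 2 h. Percent remaining sampled at 15, 30, 60 and 120 min. Run in triplicate.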
# CCRF-CEM [18] = experiment: Antiproliferative activity against human CCRF-CEM cells assessed as inhibition of RNA synthesis at 5 time of IC50 by BrdU incorporation assay; type: functional, cell-based; settings: in the assay text read “BrU incorporation assay” for “BrdU incorporation assay”
# Outline: (§5)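 Mitotic fraction scored with the pH3 Ser10 marker and DNA synthesis with BrdU incorporation. For transcription, cells received a short BrU pulse after the 24 h pre-incubation. Read by flow cytometry against untreated cells.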
# [19] = Stability in human plasma assessed as compound remaining measured 60 mins by RF-MS analysis; type: ADME, cell-free; settings: read-out: Stability; outline: as §4
# [20] = Stability in human plasma assessed as compound remaining measured 30 mins by RF-MS analysis; type: ADME, cell-free; settings: read-out: Stability; outline: as §4
# A549 = experiment: Cytotoxicity against human A549 cells assessed as reduction in cell viability incubated for 72 hrs by MTS assay; type: functional, cell-based; settings: A549, 72 h
# [21] = Efflux ratio of apparent permeability across basolateral to apical side over apical to basolateral side in human Caco-2 cells; type: ADME, cell-based; outline: as §1
# [22] = Cytotoxicity against human MRC5 cells assessed as reduction in cell viability incubated for 72 hrs by MTS assay; type: toxicity, cell-based
# CCRF-CEM [23] = experiment: Cytotoxicity against human CCRF-CEM cells assessed as reduction in cell viability incubated for 72 hrs by MTS assay; type: functional, cell-based
# CCRF-CEM [24] = experiment: Antimitotic activity against human CCRF-CEM cells assessed as decrease in cell division at 5 times of IC50; type: functional, cell-based; outline: as §5
# [25] = Cytotoxicity against human BJ cells assessed as reduction in cell viability incubated for 72 hrs by MTS assay; type: toxicity, cell-based
# [26] = Stability in human plasma assessed as compound remaining measured 15 mins by RF-MS analysis; type: ADME, cell-free; settings: read-out: Stability; outline: as §4
# CCRF-CEM [27] = experiment: Antiproliferative activity against human CCRF-CEM cells assessed as reduction cell population at 1 time of IC50 by BrdU incorporation assay; type: functional, cell-based; outline: as §5
# CEM-DNR = experiment: Cytotoxicity against human CEM-DNR cells assessed as reduction in cell viability incubated for 72 hrs by MTS assay; type: functional, cell-based
# [28] = Apparent permeability of the compound across apical to basolateral side in MDCK-MDR1 cells assessed as compound recovery at 10 uM incubated for 1 hr by RF-MS analysis; type: ADME, cell-based, Canis lupus familiaris; settings: dog, read-out: Activity; outline: as §1
# CCRF-CEM [29] = experiment: Induction of apoptosis in human CCRF-CEM cells assessed as late apoptotic cells at 1 time IC50 incubated for 24 hrs by Annexin V and propidium iodide staining based flow cytometry analysis (reference value: 0.5%); type: functional
# [30] = Apparent permeability of the compound across apical to basolateral side in human Caco-2 cells assessed as compound recovery; type: ADME, cell-based; settings: read-out: Activity; outline: as §1
# CCRF-CEM [31] = experiment: Induction of apoptosis in human CCRF-CEM cells assessed as reduction in Bcl-2 expression at 5 time of IC50 incubated for 24 hrs by Western blot analysis; type: functional, cell-based; outline: as §3
# [32] = Metabolic stability in human liver microsomes assessed as compound remaining at measured at 30 mins in presence of NADPH by RF-MS analysis; type: ADME, Microsome; settings: read-out: Stability; outline: as §2
# [33] = Apparent permeability of the compound in MDCK-MDR1 cells at 10 uM incubated for 1 hr by RF-MS analysis; type: ADME, cell-based, Canis lupus familiaris; settings: dog; outline: as §1
# K562 = experiment: Cytotoxicity against human K562 cells assessed as reduction in cell viability incubated for 72 hrs by MTS assay; type: functional, cell-based; settings: K562, 72 h
# CCRF-CEM [34] = experiment: Induction of apoptosis in human CCRF-CEM cells assessed as reduction in caspase-3 expression at 5 time of IC50 incubated for 24 hrs by Western blot analysis; type: functional, cell-based; outline: as §3
efflux ratio [1],remaining at 1 h [2],Papp [5],fraction unbound at 10 µM [11],remaining at 0.25 h [15],remaining at 2 h [17],SMILES,Activity (CCRF-CEM [3]),Activity (CCRF-CEM [4]),Activity (CCRF-CEM [6]),Activity (CCRF-CEM [7]),Activity (CCRF-CEM [8]),IC50 [9],Activity (CCRF-CEM [10]),IC50 (HCT-116),IC50 (HCT 116 TP53(-/-)),IC50 (U2OS),Activity (CCRF-CEM [12]),Activity (CCRF-CEM [13]),Activity (CCRF-CEM [14]),Activity (CCRF-CEM [16]),also measured
71.8,56%,0.09 ×10⁻⁶ cm/s,0.403,92%,89%,CC(C)[C@@H]1CC[C@]2(C(=O)O)CC[C@]3(C)[C@H](CC[C@@H]4[C@@]5(C)CC6=C(C7C(=O)N(c8ccccc8)C(=O)C7C=C6C(F)(F)F)C(C)(C)[C@@H]5CC[C@]43C)[C@@H]12 (stereo partly drawn),6.7%,0%,4.7%,5.2%,0%,> 50 µM,90.3%,29 µM,28 µM,4.8 µM,2.2%,92.4%,4.5%,Active,"Activity (CCRF-CEM [18]): Active; remaining at 1 h [19]: 96.7%; remaining at 0.5 h [20]: 102%; IC50 (A549): 18 µM; efflux ratio [21]: 63.5; IC50 at 72 h [22]: 28 µM; IC50 (CCRF-CEM [23]): 4.5 µM; Activity (CCRF-CEM [24]): inactive; IC50 at 72 h [25]: 25 µM; remaining at 0.25 h [26]: 99.2%; Activity (CCRF-CEM [27]): Active; IC50 (CEM-DNR): > 50 µM; recovery at 1 h, 10 µM [28]: 86%; Activity (CCRF-CEM [29]): 2.9%; recovery [30]: 84.2%; Activity (CCRF-CEM [31]): Active; remaining at 0.5 h [32]: 92%; Papp at 1 h, 10 µM [33]: 0.05 ×10⁻⁶ cm/s; IC50 (K562): 30 µM"
26,70%,0.04 ×10⁻⁶ cm/s,0.135,100%,93.6%,C=C(C)[C@@H]1CC[C@]2(C(=O)O)CC[C@]3(C)[C@H](CC[C@@H]4[C@@]5(C)Cc6c(C(F)(F)F)cc(=O)oc6C(C)(C)[C@@H]5CC[C@]43C)[C@@H]12,30.2%,0%,5.3%,17.3%,0.1%,10 µM,51.2%,13 µM,15 µM,18 µM,4.4%,90.9%,31.5%,Active,"Activity (CCRF-CEM [18]): Active; remaining at 1 h [19]: 102%; remaining at 0.5 h [20]: 99.2%; IC50 (A549): 16 µM; efflux ratio [21]: 28.4; IC50 at 72 h [22]: 28 µM; IC50 (CCRF-CEM [23]): 4 µM; Activity (CCRF-CEM [34]): Active; Activity (CCRF-CEM [24]): Active; IC50 at 72 h [25]: > 50 µM; remaining at 0.25 h [26]: 99.9%; IC50 (CEM-DNR): 7.8 µM; recovery at 1 h, 10 µM [28]: 70.7%; Activity (CCRF-CEM [29]): 3.7%; recovery [30]: 104%; Activity (CCRF-CEM [31]): Active; remaining at 0.5 h [32]: 86%; Papp at 1 h, 10 µM [33]: 0.14 ×10⁻⁶ cm/s; IC50 (K562): 22 µM"
